Assay [1] relates to A549. Nature of the assay: Cytotoxicity against human A549 cells after 24 hrs by MTS assay. The format is functional, cell-based. An outline of the steps:
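A549 cells seeded at 10³ cells/well, allowed to attach 24 h, then exposed to drug prepared in medium at 1, 10 or 100 µM for 24 h. MTS/PES reagent added, 1 h at 37 °C, absorbance read at 490 nm. Quintuplicate wells; viability expressed as percentage of control.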

Another assay concerns the target Tubulin (Sus scrofa) (UniProt P02554+P02550). The experiment in a line: Inhibition of pig brain tubulin polymerization at 10 uM. The method in brief: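 Tubulin purified from porcine brain by three warm-cold cycles plus anion-exchange to remove MAPs. Tubulin at 2.7 mg/ml was preincubated with drug (final 10 µM, 0.2% DMSO) in GTP-free K-Pipes pH 6.9 buffer with 10% glycerol, 15 min at 37 °C. Then 1 mM GTP was added and the mix held 30 min at 37 °C. Polymer and soluble fractions were separated at 30,000g and run on SDS-PAGE with Coomassie staining; densitometry; unpaired t-test.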

Assay [2] concerns A549. Nature of the assay: Cytotoxicity against human A549 cells at 10 uM after 24 hrs […]. The format is functional, cell-based.
The test system of assay [3] is A549. The experiment in a line: Cell cycle arrest in human A549 cells assessed as accumulation at G2/M phase at 10 uM at 24 hrs. The format is functional. An outline of the steps: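 A549 human lung carcinoma cells were grown in E-MEM with 10% FBS, 2 mM L-glutamine, penicillin and non-essential amino acids at 37 °C, 5% CO2. Cells were seeded at 10⁵–2·10⁵ per well, attached 24 h, then drug-treated (DMSO vehicle control) for 24 h at 37 °C. They were harvested by trypsin, stained for DNA with the CycleTEST PLUS kit, and analysed by flow cytometry for G2/M fraction.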

Each structure is given as a SMILES string. Calls of active or inactive are those of the source. No cut-off for these calls is given here.

Chain of Tubulin (Sus scrofa) (P02550 whole entry, looked up): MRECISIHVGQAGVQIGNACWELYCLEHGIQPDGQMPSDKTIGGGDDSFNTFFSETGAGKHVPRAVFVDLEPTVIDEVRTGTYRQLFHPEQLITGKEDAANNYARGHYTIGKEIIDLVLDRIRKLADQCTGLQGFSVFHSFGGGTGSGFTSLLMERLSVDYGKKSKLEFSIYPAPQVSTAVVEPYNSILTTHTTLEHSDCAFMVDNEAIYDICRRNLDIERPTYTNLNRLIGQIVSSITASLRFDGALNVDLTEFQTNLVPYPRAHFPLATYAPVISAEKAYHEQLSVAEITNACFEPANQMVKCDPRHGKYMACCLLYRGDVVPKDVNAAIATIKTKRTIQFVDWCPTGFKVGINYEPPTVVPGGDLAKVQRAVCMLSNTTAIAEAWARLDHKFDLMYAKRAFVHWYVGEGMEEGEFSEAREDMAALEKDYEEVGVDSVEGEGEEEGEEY
Chain of Tubulin (Sus scrofa) (P02554 whole entry, looked up): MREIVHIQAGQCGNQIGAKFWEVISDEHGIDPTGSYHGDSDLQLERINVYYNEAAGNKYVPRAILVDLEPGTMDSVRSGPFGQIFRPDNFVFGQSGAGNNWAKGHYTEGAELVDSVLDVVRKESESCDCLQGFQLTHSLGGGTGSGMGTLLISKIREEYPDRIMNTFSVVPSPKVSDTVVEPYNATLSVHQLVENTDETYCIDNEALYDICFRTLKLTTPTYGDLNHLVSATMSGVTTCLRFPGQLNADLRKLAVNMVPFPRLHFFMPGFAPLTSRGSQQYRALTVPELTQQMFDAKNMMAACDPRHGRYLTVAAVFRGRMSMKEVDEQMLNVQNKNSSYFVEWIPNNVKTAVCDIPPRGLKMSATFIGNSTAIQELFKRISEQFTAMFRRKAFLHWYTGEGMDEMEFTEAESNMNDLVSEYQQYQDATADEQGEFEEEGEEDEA

As to `CC[C@]12C=CCN3CC[C@@]4(c5ccc(OC)cc5N(C)[C@H]4[C@@](O)(C(=O)OC)[C@@H]1OC(=O)CCCCCCCCC(=O)OC1C[C@@]4(O)[C@@H](OC(=O)c5ccccc5)[C@@H]5[C@]6(OC(C)=O)CO[C@@H]6C[C@H](O[Si](CC)(CC)CC)[C@@]5(C)C(=O)[C@H](OC(C)=O)C(=C1C)C4(C)C)[C@@H]32` (some centres not stated), the result with A549 [1] and at Tubulin (Sus scrofa) was Active. For the compound `CC[C@]12C=CCN3CC[C@@]4(c5ccc(OC)cc5N(C)[C@H]4[C@@](O)(C(=O)OC)[C@@H]1OC(=O)CCCCCCCCC(=O)O[C@H]1c4cc5c(cc4[C@@H](c4cc(OC)c(OC)c(OC)c4)[C@H]4C(=O)OC[C@@H]41)OCO5)[C@@H]32`, the result with A549 [1] was Active. On to `CC[C@]12C=CCN3CC[C@@]4(c5ccc(OC)cc5N(C)[C@H]4[C@@](O)(C(=O)OC)[C@@H]1OC(=O)CCCCCCCCC(=O)N[C@H]1CCc4cc(OC)c(OC)c(OC)c4-c4ccc(SC)c(=O)cc41)[C@@H]32`, for which the outcome in the assay on A549 [1] was Active.

For `CC[C@]12C=CCN3CC[C@@]4(c5ccc(OC)cc5N(C)[C@H]4[C@@](O)(C(=O)OC)[C@@H]1OC(=O)CCC(=O)O[C@H]1c4cc5c(cc4[C@@H](c4cc(OC)c(OC)c(OC)c4)[C@H]4C(=O)OC[C@@H]41)OCO5)[C@@H]32`, in the assay with A549 [1], the outcome was Active. Turning to `CC[C@]12C=CCN3CC[C@@]4(c5ccc(OC)cc5N(C)[C@H]4[C@@](O)(C(=O)OC)[C@@H]1OC(=O)CCC(=O)OC1C[C@@]4(O)[C@@H](OC(=O)c5ccccc5)[C@@H]5[C@]6(OC(C)=O)CO[C@@H]6C[C@H](O[Si](CC)(CC)CC)[C@@]5(C)C(=O)[C@H](OC(C)=O)C(=C1C)C4(C)C)[C@@H]32` (some centres not stated), the result with A549 [1] was Active. With `CCC1=C[C@H]2CN(C1)Cc1c([nH]c3ccccc13)[C@@](C(=O)OC)(c1cc3c(cc1OC)N(C)[C@H]1[C@@](O)(C(=O)OC)[C@H](OC(=O)CCC(=O)O[C@H]4c5cc6c(cc5[C@@H](c5cc(OC)c(OC)c(OC)c5)[C@H]5C(=O)OC[C@@H]54)OCO6)[C@]4(CC)C=CCN5CC[C@]31[C@@H]54)C2`, the result with A549 [1] and with A549 [2] was Active. For the compound `CC[C@]12C=CCN3CC[C@@]4(c5ccc(OC)cc5N(C)[C@H]4[C@@](O)(C(=O)OC)[C@@H]1OC(=O)CCC(=O)N[C@H]1CCc4cc(OC)c(OC)c(OC)c4-c4ccc(SC)c(=O)cc41)[C@@H]32`, the result in the assay on A549 [1] and at Tubulin (Sus scrofa) was Active. Besides, the Activity in the assay on A549 [3] came to 74%.

Turning to `CCC1=C[C@H]2CN(C1)Cc1c([nH]c3ccccc13)[C@@](C(=O)OC)(c1cc3c(cc1OC)N(C)[C@H]1[C@@](O)(C(=O)OC)[C@H](OC(=O)CCC(=O)N[C@H]4CCc5cc(OC)c(OC)c(OC)c5-c5ccc(SC)c(=O)cc54)[C@]4(CC)C=CCN5CC[C@]31[C@@H]54)C2`, the result with A549 [1] was Active.

The values above are taken from ChEMBL document CHEMBL1150361, “Inhibitors of tubulin polymerization: synthesis and biological evaluation of hybrids of vindoline, anhydrovinblastine and vinorelbine with thiocolchicine, podophyllotoxin and baccatin III” (2008).
